XBP1 UPR activ – adaptive UPR (XBP1) activation; AID 463104; CHO-XBP1 luciferase reporter, IRE1-XBP1 UPR activation, luminescence; percent of tunicamycin response, DMSO as zero; activation, % at 20 µM; actives 0.33% (n = 330,000);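 active = versus positive control, 20 µM dose yields 30% or more activation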;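 also: 100% = tunicamycin at 10 µg/mL and 0% = DMSO only wells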
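Signal: luciferase luminescence; Assay system: CHO-XBP1 luciferase reporter cells; Amount: one thousand reporter cells per well; Dosing: 20 µM single concentration, DMSO 1%; Benchmarks: high control tunicamycin 10 µg/mL final, low control DMSO vehicle only; Schedule: 6 h compound exposure at 37 °C, 5% CO2; Evaluation: percent activation relative to tunicamycin reference.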
697 NFkB inh – inhibitors of the PMA/ionomycin-induced NF-kB reporter in 697 B cells. inhibition, % at 4 µM. actives 0.33% (n = 330,000). 697 B-cell NF-kB luciferase reporter, 16 h; in the data active = inhibition above about 35%
CHOP inh – inhibitors of CHOP induction in ER stress response. CHO-K1 CHOP-promoter luciferase, tunicamycin-induced, 15-18 h. inhibition, % at 10 µM. actives 3.8% (n = 220,000);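 active = compounds that reduced the stress-induced luciferase reporter signal by more than about 70% of percent inhibition, limit read from the data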;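 also: 0% = tunicamycin plus vehicle and 100% = wells without tunicamycin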
Gli-Sufu antag – blocks Gli-Sufu signaling in a luciferase reporter. inhibition, % at 5 µM. Sufu-KO-LIGHT fibroblasts, Gli luciferase reporter luminescence. actives 0.74% (n = 340,000). AID 588413;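 active = inhibition above about 55%, limit read from the data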;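 also: 0% = DMSO-treated cells and 100% = wells with medium but no cells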
Jurkat NFkB inh – inhibitors of the PMA/ionomycin-induced NF-kB reporter in Jurkat cells | actives 0.53% (n = 330,000) | inhibition, % at 4 µM | AID 435003 | PMA/ionomycin-induced NF-kB luciferase reporter, luminescence; in the data active = inhibition above about 50%
CHOP UPR activ – activators of apoptotic arm of unfolded protein response (CHOP) | CHO-CHOP luciferase reporter, UPR activation, luminescence; percent of tunicamycin response over DMSO baseline | activation, % at 10 µM | actives 0.34% (n = 330,000);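 active = at 10 µM dose, activation of 40% or more, normalized to positive control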;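 also: 100% = tunicamycin at 10 µg/mL and 0% = DMSO alone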
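Test system: CHO CHOP reporter cells. Input: 500 CHO-CHOP cells per well. Medium: F12 with 10% FBS. Technique: luciferase luminescence. Measure: percent activation relative to tunicamycin control. Dosing: 10 µM compound, 0.5% DMSO. Timing: 16-18 h cell attachment, then 6 h compound exposure, 37 °C.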
* = called active by the depositor; · = no result shown. Rows were chosen to be rich in hits. Some 3.9% of all compounds tested hit in one or more screens of this group.

SMILES	XBP1 UPR activ	697 NFkB inh	CHOP inh	Gli-Sufu antag	Jurkat NFkB inh	CHOP UPR activ
O=c1ccc2cc(S(=O)(=O)N3CCN(c4cc(Cl)ccc4Cl)CC3)ccc2o1	-2	-1	70*	-1	9	1
CN(C)S(=O)(=O)c1ccc(F)c(C(=O)Nc2ccccc2C(=O)NC2CC2)c1	-2	22	·	-9	4	-2
O=C1CCCCC1C(Nc1ccc(Br)cc1)c1ccccc1 (centres undefined)	3	15	80*	-30	-13	-1
CNC(=S)N=Nc1c(O)[nH]c2ccc(C(C)C)cc12	·	·	93*	-2	·	·
COc1ccc(Cl)cc1NC(=O)CSc1nnc(COc2ccccc2)n1C	-3	-5	80*	-3	24	1
COc1cc(S(=O)(=O)N2CCN(Cc3ccccc3)CC2)ccc1Br	-4	3	78*	4	-16	-1
Cc1ccc(NC(=O)c2cc(-c3cccc(O)c3)on2)cc1C	6	-43	86*	-36	-68	3
Cc1ccccc1S(=O)(=O)c1c(C)cc(C)n(C)c1=O	-4	-2	-21	-9	-6	0
Cc1ccc(NC(=O)CSc2nnnn2-c2ccc3c(c2)OCO3)cc1C	-4	12	92*	-3	-7	-4
CCc1ccc(OCC(=O)N/N=C(\C)c2ccc(OC(F)F)cc2)cc1	-3	11	78*	-14	-3	2
CC1=C(C)CC(C(=O)NCCc2ccc(F)cc2)C(C(=O)O)C1 (centres undefined)	-2	-3	·	-7	15	0
CC(C)NC(=O)C1(O)c2ccccc2NC(=O)N1c1ccc(Cl)c(Cl)c1 (centres undefined)	-1	-6	81*	4	-8	-1
Cc1ccc(C)c(S(=O)(=O)N2CCN(C(=O)CN3C(=O)C4CC=CCC4C3=O)CC2)c1 (centres undefined)	-1	7	·	2	-11	1
O=C1C(=O)N(c2ccccn2)C(c2cccc([N+](=O)[O-])c2)/C1=C(/O)c1ccc(Br)cc1 (centres undefined)	-1	20	·	2	11	0
CCN1CCN(S(=O)(=O)c2ccc(Cl)c(C(=O)N(C)Cc3cccc(Cl)c3Cl)c2)CC1	-4	-11	·	29	-6	0
O=C(N/N=C\c1cccc(F)c1)c1ccc(Cn2cc(Br)c([N+](=O)[O-])n2)o1	2	11	-23	-4	10	2
CCn1c(SCC(=O)Nc2cc(C)on2)nc2sc3c(c2c1=O)CCCC3	-3	-3	107*	-3	-7	-1
CSc1ncc(CN2CCc3c([nH]c4ccccc34)C2c2cccc(C)n2)cn1 (centres undefined)	-2	-7	-1	-3	-6	1
COc1ccc(C(=O)N(C)c2ccccc2C(=O)NCCc2ccccc2)cc1	1	1	·	6	16	2
COc1ccc(C2C(C#N)=C(C)NC3=C2C(=O)c2ccccc23)cc1 (centres undefined)	2	-2	11	8	3	1
C/C=C/Cn1c(SCc2ccc(Cl)cc2)nc2c1c(=O)[nH]c(=O)n2C	13	-28	76*	9	-4	1
CCSc1nc2c([nH]c3ccccc32)c(=O)n1C	0	6	77*	4	-15	-2
CCOC(=O)c1sc(-c2ccc(Br)cc2)cc1N	5	-66	81*	-77	-110	4
C=CCn1c(SCC(=O)Nc2ccc(S(N)(=O)=O)cc2)nnc1-c1cnccn1	-4	-7	·	35	-20	-2
CC1CCCCN1C(=O)Cn1c(=O)n(C2CCCCC2)c(=O)c2ccccc21 (centres undefined)	-4	14	82*	-5	8	2
O=C(Nc1ccccc1C(=O)NC1CC1)c1ccccc1F	0	6	·	-13	16	-3
